Structures can show the parent of a compound that is named as a salt.
Key:
Tubulin [1] = target: T1, Tubulin (Sus scrofa, UniProt P02554+P02550); test: In vitro inhibition of maximum porcine tubulin assembly rate after 20 min at 37 degrees C; type: functional
K562 = test: In vitro inhibitory concentration against human chronic myelogenous leukemia K562 cell growth; type: functional, cell-based
NCI-H460 [2] = test: Tested for induction of cellular death in Human lung H-460 tumor cell line in Propidium Iodide Monolayer Assay; type: functional, cell-based
Method in brief: (§1)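 Propidium iodide monolayer assay: cells seeded at 1 × 10^5 or 5 × 10^4 cells/mL, 24 h recovery, drug in triplicate for 3–6 days by doubling time; PI 25 μg/mL added, fluorescence (ex 530/em 620 nm) read before and after freezing at −18 °C for 24 h; viable cells from the difference; % T/C versus concentration.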

RKO [3] = test: Cytotoxic activity against human colon adenocarcinoma RKO cells with ectopic inducible expression of cyclin-dependent kinase inhibitor p27kip1; type: functional, cell-based
LXFL 529 = test: Tested for induction of cellular death in Human lung LXF 529L tumor cell line in Propidium Iodide Monolayer Assay; type: functional, cell-based; method in brief: as §1
MCF7 = test: Tested for induction of cellular death in Human breast MCF-7 tumor cell line in Propidium Iodide Monolayer Assay; type: functional, cell-based; method in brief: as §1
RKO [4] = test: Cytotoxic activity against human colon adenocarcinoma RKO cells without ectopic inducible expression of cyclin-dependent kinase inhibitor p27kip1; type: functional, cell-based
MAXF401 cell line = test: Tested for induction of cellular death in Human breast 401NL tumor cell line in Propidium Iodide Monolayer Assay; type: functional, cell-based; method in brief: as §1
RXF 944 = test: Tested for induction of cellular death in Human renal RXF 944L tumor cell line in Propidium Iodide Monolayer Assay; type: functional, cell-based; method in brief: as §1
NCI-H460 [5] = test: Cytotoxic activity against cellular metabolic activity of Lung NCI-H460 tumor cell line using XTT proliferation assay after incubation with the compound for 48 h; type: functional, cell-based; conditions: Homo sapiens, NCI-H460, 48 h
Method in brief: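 NCI-H460 human lung tumor cells seeded at 1 × 10^3 cells/well in microtiter plates and exposed to a range of compound concentrations for 48 h. Proliferation read as cellular metabolic activity by XTT. At least two replicates (n = 2); IC50 obtained from dose–response curves by nonlinear regression.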

SK-OV-3 = test: Cytotoxic activity against cellular metabolic activity of Ovary SKOV3 tumor cell line using XTT proliferation assay after incubation with the compound for 48 h; type: functional, cell-based; conditions: Homo sapiens, SK-OV-3, 48 h
P388 (Mus musculus) = test: Antiproliferative activity against P388 tumor cell line
Sus scrofa = species on record: Sus scrofa; test: In vitro inhibitory concentration against tubulin assembly; type: functional
P388/ADR = test: Antiproliferative activity against P388 phenotype P388 ADR tumor cell line; type: functional, cell-based; conditions: Mus musculus
SF-268 [6] = test: Cytotoxic activity against cellular metabolic activity of Glioma SF-268 tumor cell line using XTT proliferation assay after incubation with the compound for 48 h; type: functional, cell-based; conditions: Homo sapiens, SF-268, 48 h
HeLa (Homo sapiens) = test: Effective concentration required to arrest propidium iodide stained KB/HeLa cells in G2/M phase
Tubulin [7] = target: T1, Tubulin; test: In vitro inhibitory concentration required to displace [3H]colchicine from its binding site on tubulin; type: protein assay
[8] = test system: Lung LXF 629L tumor cell line; test: Tested for induction of cellular death in Human lung LXF 629L tumor cell line in Propidium Iodide Monolayer Assay; type: functional, cell-based; method in brief: as §1
L1210 [9] = test: Antiproliferative activity against L1210 phenotype L1210 VCR tumor cell line; type: functional, cell-based; conditions: Mus musculus
LT12 tumor cell line [10] = test: Antiproliferative activity against LT12 tumor cell line; type: functional, cell-based; conditions: Rattus norvegicus
KB = test: Cytotoxic activity against cellular metabolic activity of Cervix KB/HeLa tumor cell line using XTT proliferation assay after incubation with the compound for 48 h; type: functional, cell-based; conditions: Homo sapiens
LT12 tumor cell line [11] = test: Antiproliferative activity against LT12 phenotype LT12 MDR tumor cell line; type: functional, cell-based; conditions: Rattus norvegicus
L1210 [12] = test: Antiproliferative activity against L1210 tumor cell line; type: functional, cell-based; conditions: Mus musculus
SF-268 [13] = test: Tested for induction of cellular death in Human ZNS SF-268 tumor cell line in Propidium Iodide Monolayer Assay; type: functional, cell-based; method in brief: as §1

## O=C1c2ccccc2C(=Cc2cc(Br)c(O)c(Br)c2)c2ccccc21
Tubulin [1]
  IC50: 0.48 µM
K562
  IC50: 0.16 µM

## CC(C)(C)c1cc(C=C2c3ccccc3C(=O)c3ccccc32)cc(C(C)(C)C)c1O
K562
  IC50: 39 µM

## Cc1cc(C=C2c3ccccc3C(=O)c3ccccc32)cc(C)c1O
Tubulin [1]
  IC50: 0.91 µM
K562
  IC50: 0.8 µM

## CC[C@]1(O)C[C@@H]2CN(CCc3c([nH]c4ccccc34)[C@@](C(=O)OC)(c3cc4c(cc3OC)N(C)[C@H]3[C@@](O)(C(=O)OC)[C@H](OC(C)=O)[C@]5(CC)C=CCN6CC[C@]43[C@@H]65)C2)C1 [VINBLASTINE SULFATE]
K562
  IC50: 0.001 µM

## O=C1c2ccccc2C(=Cc2ccc(OCc3ccccc3)cc2)c2ccccc21
Tubulin [1]
  IC50: > 10 µM
K562
  IC50: 22 µM

## COc1ccc(C=C2c3ccccc3C(=O)c3ccccc32)c(OC)c1O
NCI-H460 [2]
  IC50: 0.15 µM
RKO [3]
  IC50: > 9 µM
LXFL 529
  IC50: 0.07 µM
MCF7
  IC50: 1.85 µM
RKO [4]
  IC50: 0.05 µM
MAXF401 cell line
  IC50: < 0.01 µM
RXF 944
  IC50: < 0.01 µM
NCI-H460 [5]
  IC50: 0.06 µM
SK-OV-3
  IC50: 0.06 µM
P388 (Mus musculus)
  IC50: 0.08 µM
Tubulin [1]
  IC50: 0.43 µM
Sus scrofa
  IC50: 0.43 µM
K562
  IC50: 0.25 µM
P388/ADR
  IC50: 0.11 µM
SF-268 [6]
  IC50: 0.06 µM
HeLa (Homo sapiens)
  EC50: 0.234 µM
Tubulin [7]
  IC50: 0.22 µM
[8]
  IC50: 0.05 µM
L1210 [9]
  IC50: 0.07 µM
LT12 tumor cell line [10]
  IC50: 0.12 µM
KB
  IC50: 0.05 µM
LT12 tumor cell line [11]
  IC50: 0.09 µM
L1210 [12]
  IC50: 0.05 µM
SF-268 [13]
  IC50: 0.04 µM

## COc1ccc(CC2c3ccccc3C(=O)c3ccccc32)cc1OC
Tubulin [1]
  IC50: > 10 µM
K562
  IC50: 62 µM

## CC[C@]1(O)C[C@@H]2CN(CCc3c([nH]c4ccccc34)[C@@](C(=O)OC)(c3cc4c(cc3OC)N(C)[C@H]3[C@@](O)(C(N)=O)[C@H](O)[C@]5(CC)C=CCN6CC[C@]43[C@@H]65)C2)C1 [VINDESINE]
P388 (Mus musculus)
  IC50: 0.01 µM
P388/ADR
  IC50: 1.1 µM
L1210 [9]
  IC50: > 5 µM
LT12 tumor cell line [10]
  IC50: 0.001 µM
LT12 tumor cell line [11]
  IC50: 0.26 µM
L1210 [12]
  IC50: 0.02 µM

## O=C1c2ccccc2C(=Cc2cc(Cl)cc(Cl)c2)c2ccccc21
Tubulin [1]
  IC50: > 10 µM
K562
  IC50: 6 µM

## COc1cc2c(c(OC)c1OC)-c1ccc(OC)c(=O)cc1[C@@H](NC(C)=O)CC2 [COLCHICINE]
RKO [3]
  IC50: > 10 µM
RKO [4]
  IC50: 0.02 µM
NCI-H460 [5]
  IC50: 0.07 µM
SK-OV-3
  IC50: 0.05 µM
K562
  IC50: 0.02 µM
SF-268 [6]
  IC50: 0.05 µM
KB
  IC50: 0.03 µM

## CC(=O)O[C@H]1C(=O)[C@@]2(C)[C@H]([C@H](OC(=O)c3ccccc3)[C@]3(O)C[C@H](OC(=O)[C@H](O)[C@@H](NC(=O)c4ccccc4)c4ccccc4)C(C)=C1C3(C)C)[C@]1(OC(C)=O)CO[C@@H]1C[C@@H]2O [PACLITAXEL]
RKO [3]
  IC50: > 3 µM
RKO [4]
  IC50: 0.01 µM
NCI-H460 [5]
  IC50: 0.01 µM
SK-OV-3
  IC50: 0.01 µM
P388 (Mus musculus)
  IC50: 0.04 µM
P388/ADR
  IC50: > 5 µM
SF-268 [6]
  IC50: 0.01 µM
HeLa (Homo sapiens)
  EC50: 0.054 µM
L1210 [9]
  IC50: > 5 µM
LT12 tumor cell line [10]
  IC50: 0.006 µM
KB
  IC50: 0.01 µM
LT12 tumor cell line [11]
  IC50: 0.4 µM
L1210 [12]
  IC50: 0.06 µM

## COc1cc(C=C2c3ccccc3C(=O)c3ccccc32)cc(OC)c1OC
Tubulin [1]
  IC50: 10 µM
K562
  IC50: 4 µM

## O=C1c2ccccc2C(=Cc2ccc(O)c(O)c2)c2ccccc21
NCI-H460 [2]
  IC50: < 0.01 µM
LXFL 529
  IC50: 1.62 µM
MCF7
  IC50: 0.04 µM
MAXF401 cell line
  IC50: 0.21 µM
RXF 944
  IC50: 0.03 µM
Tubulin [1]
  IC50: 1.8 µM
K562
  IC50: 0.06 µM
[8]
  IC50: 0.26 µM
SF-268 [13]
  IC50: 1.16 µM

## O=C1c2ccccc2C(=Cc2ccc(O)cc2)c2ccccc21
Tubulin [1]
  IC50: 2.5 µM
K562
  IC50: 0.8 µM

## COc1ccc(CC2c3ccccc3C(=O)c3ccccc32)cc1O
Tubulin [1]
  IC50: 2.3 µM
K562
  IC50: 7 µM

## O=C1c2ccccc2C(=Cc2ccc([N+](=O)[O-])cc2)c2ccccc21
K562
  IC50: 3 µM

## COc1cc(C=C2c3ccccc3C(=O)c3ccccc32)ccc1O
NCI-H460 [2]
  IC50: 2.36 µM
LXFL 529
  IC50: 3.23 µM
MCF7
  IC50: 2.52 µM
MAXF401 cell line
  IC50: 1.51 µM
RXF 944
  IC50: 2.83 µM
Tubulin [1]
  IC50: 0.63 µM
Sus scrofa
  IC50: < 1 µM
K562
  IC50: 1.4 µM
[8]
  IC50: 2.07 µM
SF-268 [13]
  IC50: 2.97 µM

## COc1ccc(C=C2c3ccccc3C(=O)c3ccccc32)c(O)c1
Tubulin [1]
  IC50: 1.2 µM
Sus scrofa
  IC50: 1.2 µM
K562
  IC50: 0.07 µM

## COc1cccc(C=C2c3ccccc3C(=O)c3ccccc32)c1O
NCI-H460 [2]
  IC50: 3.33 µM
LXFL 529
  IC50: 4.45 µM
MCF7
  IC50: 0.8 µM
MAXF401 cell line
  IC50: 0.02 µM
RXF 944
  IC50: 0.36 µM
Tubulin [1]
  IC50: 0.91 µM
Sus scrofa
  IC50: < 1 µM
K562
  IC50: 0.73 µM
[8]
  IC50: 2.02 µM
SF-268 [13]
  IC50: 0.98 µM

Reference: ChEMBL document CHEMBL1136796 (J Med Chem, 2003)
